Assay results gathered from unrelated publications.
Protocols differ between the studies behind these lines.
Target: Sigma non-opioid intracellular receptor 1 (SIGMAR1, Homo sapiens, UniProt Q99720)

| SMILES | read-out | method | notes | Ki [nM] |
| --- | --- | --- | --- | --- |
| COc1ccc2ccn(CCCCN3Cc4cc(OC)c(OC)cc4C3)c2c1 | ligand displacement | radioligand | cell membranes | 70 |
| COc1ccccc1N1CCN(CCCCNC(=O)c2cc3cc(OCCF)ccc3[nH]2)CC1 | cell-free assay | – | – | > 10000 |
| CC(C)(C)Oc1cc(CCC(C)(C)N2Cc3ccc(S(C)(=O)=O)cc3C2)ccc1O | ligand displacement | radioligand | cell membranes | 63 |
| COc1ccc2ccn(CCCCN3CCc4cc(OC)c(OC)cc4C3)c2c1 | ligand displacement | radioligand | cell membranes | 357 |
| OCCCN1CC[C@@H]2C[C@H]1c1cc(-c3ccc(C(F)(F)F)cc3)ccc12 | ligand displacement | radioligand | – | 167 |
| COc1ccc2[nH]c(C(=O)NC/C=C/CN3CCN(c4ccccc4OC)CC3)cc2c1 | cell-free assay | – | – | > 10000 |
| CCCn1nc(C(=O)N2CCCCC2)c2c1CCC(NCCN1CCCCC1)C2 (stereo not drawn) | ligand displacement | radioligand | – | > 10000 |
| COc1cc2c(cc1OC)CN(CCCCn1ccc3c(OC)cccc31)CC2 | ligand displacement | radioligand | cell membranes | 259 |
| CCCn1nc(C(=O)N(C)C)c2c1CCC(NCc1ccc(Cl)cc1)C2 (stereo not drawn) | ligand displacement | radioligand | – | > 10000 |
| COc1ccccc1N1CCN(CCCCNC(=O)c2cc3cc(O)ccc3[nH]2)CC1 | cell-free assay | – | – | > 10000 |
| CCN(CC)CCCC(C)Nc1ccnc2cc(Cl)ccc12 (stereo not drawn) | ligand displacement | radioligand | – | 741 |
| CCCn1nc(C(=O)N2CCCCC2)c2c1CCC(N1CCN(c3ccc([N+](=O)[O-])cc3)CC1)C2 (stereo not drawn) | ligand displacement | radioligand | – | 1590 |
